Screening results (PubChem)
Compounds with a hit are over-represented: about 1.8% of the library has one in this group of screens.
NPY-Y2 PAM-ag: potentiators or agonists of human neuropeptide Y receptor Y2 | P49146 | cells expressing NPY-Y2, potentiator/agonist read-out | activation, % at 3.6 µM | 220,000 compounds, 0.45% hits; in the data active = activation above about 27%;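 also: cells stimulated with NPY near EC25 plus isoproterenol at EC100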
Target sequence (P49146 whole entry, looked up): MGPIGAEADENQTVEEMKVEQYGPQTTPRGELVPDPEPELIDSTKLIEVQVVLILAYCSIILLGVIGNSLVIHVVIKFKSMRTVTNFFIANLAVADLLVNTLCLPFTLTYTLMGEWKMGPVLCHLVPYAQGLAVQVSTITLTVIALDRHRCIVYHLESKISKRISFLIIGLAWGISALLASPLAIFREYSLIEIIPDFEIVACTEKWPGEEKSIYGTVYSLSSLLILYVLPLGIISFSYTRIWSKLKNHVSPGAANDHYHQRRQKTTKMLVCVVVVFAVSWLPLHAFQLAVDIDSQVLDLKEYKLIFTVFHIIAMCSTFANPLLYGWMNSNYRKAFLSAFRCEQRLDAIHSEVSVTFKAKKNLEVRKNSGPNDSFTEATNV
NPY1 pot ag: potentiates or activates human NPY-Y1 receptor | NPY-Y1 expressing cells, potentiator/agonist activation | activation, % at 3.6 µM | 220,000 compounds, 0.37% hits | P25929; in the data active = activation above about 33%, passing the limit was not always enough;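 also: cells stimulated with NPY at EC10 then isoproterenol at EC100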
Target sequence (P25929 whole entry, looked up): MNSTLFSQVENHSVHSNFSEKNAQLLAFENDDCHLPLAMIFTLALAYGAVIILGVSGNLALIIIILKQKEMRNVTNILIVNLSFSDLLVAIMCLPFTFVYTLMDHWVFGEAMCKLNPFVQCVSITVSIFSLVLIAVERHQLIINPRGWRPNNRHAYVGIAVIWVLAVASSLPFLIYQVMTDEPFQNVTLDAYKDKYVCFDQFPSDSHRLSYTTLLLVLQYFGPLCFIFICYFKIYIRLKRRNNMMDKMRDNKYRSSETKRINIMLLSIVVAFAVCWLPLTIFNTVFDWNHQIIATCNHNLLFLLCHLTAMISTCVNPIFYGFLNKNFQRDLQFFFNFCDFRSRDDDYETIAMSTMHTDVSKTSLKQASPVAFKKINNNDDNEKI
NPY-Y2 antag: NPY-Y2 (human) receptor antagonism. AID 793. inhibition, % at 2.7 µM. NPY-Y2 expressing cells, antagonist mode. 140,000 compounds, 0.99% hits. P49146
NPY-Y1 antag: blocks the human neuropeptide Y Y1 receptor | P25929 | HEK293-CNG Y1 cells, membrane potential fluorescence; NPY at EC95, then isoproterenol | inhibition, % at 3.6 µM | 200,000 compounds, 1% hits;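 active = inhibition above the campaign mean inhibition of all tested compounds plus 3 SD, cut at about 20% in these data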
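Assay system: HEK293 Y1/CNG channel cell line; Doses: single compound dose of 3.6 µM, 0.4% DMSO; Timing: dye 3 h, compound 60 min room temperature, stimulation 45 min; Technique: Membrane-potential fluorescent dye readout; Measure: % inhibition of NPY effect.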
NPY-Y1 ant conf: confirmation of human neuropeptide Y receptor Y1 antagonists; shares compounds with NPY-Y1 antag; inhibition, % at 3.6 µM; HEK293-CNG NPY-Y1, membrane potential fluorescence, cAMP; NPY challenge against isoproterenol-raised cAMP; AID 1254; 1,200 compounds, 21% hits; in the data active = inhibition above about 20%
NPY2 antag ctr: antagonizes human NPY-Y2, counter-screen to NPY-Y1 antagonists; shares compounds with NPY-Y1 antag; HEK293 NPY-Y2 CNG membrane potential fluorescence, antagonism; cells given NPY, then isoproterenol; inhibition, % at 3.6 µM; 1,200 compounds, 28% hits; AID 1255
Numbers stand for hits. Rule as the data show it, unless noted: active = inhibition above about 17%; inactive = the rest.

How did CCOC(=O)C1(Cc2ccccc2)CCN(Cc2cccn2-c2cccnc2)CC1 do in these assays?
NPY-Y2 PAM-ag: inactive; NPY1 pot ag: inactive; NPY-Y1 antag: 30; NPY-Y1 ant conf: inactive; NPY2 antag ctr: inactive

How did Cc1ccc(S(=O)(=O)N2CCC(C(=O)N/N=C/c3ccncc3)CC2)cc1 do in these assays?
NPY-Y2 PAM-ag: inactive; NPY1 pot ag: inactive; NPY-Y1 antag: inactive

Results for COc1ccc2c(c1)c(C(O)CN1CCC(Cc3ccccc3)CC1)c(C)n2C (stereo not given) ?
NPY-Y2 PAM-ag: inactive; NPY1 pot ag: inactive; NPY-Y2 antag: inactive; NPY-Y1 antag: 21; NPY-Y1 ant conf: inactive; NPY2 antag ctr: inactive

How did COC(=O)c1ccc(NC(=O)CN2C(=O)C3C4C=CC(C4)C3C2=O)cc1 (stereo not given) do in these assays?
NPY-Y2 PAM-ag: inactive; NPY1 pot ag: inactive; NPY-Y2 antag: inactive; NPY-Y1 antag: 23; NPY-Y1 ant conf: inactive; NPY2 antag ctr: inactive

What do the screens show for `COC(=O)c1cn(NC(=O)Cn2nc([N+](=O)[O-])c(Br)c2C)c(=O)c2ccccc12`?
NPY-Y2 PAM-ag: inactive; NPY1 pot ag: inactive; NPY-Y1 antag: inactive

How did COc1ccccc1-n1cnc2cc(NCc3cccs3)ccc21 do in these assays?
NPY-Y2 PAM-ag: inactive; NPY1 pot ag: inactive; NPY-Y2 antag: inactive; NPY-Y1 antag: 21; NPY-Y1 ant conf: inactive; NPY2 antag ctr: 20

What do the screens show for `Cc1cc(C)c(OCC(=O)Nc2nnc(-c3ccco3)o2)c(C)c1`?
NPY-Y2 PAM-ag: inactive; NPY1 pot ag: inactive; NPY-Y1 antag: 30.7; NPY-Y1 ant conf: inactive; NPY2 antag ctr: inactive

How did Cc1nc(SCc2cccc(Oc3ccccc3)c2)n[nH]1 do in these assays?
NPY-Y2 PAM-ag: inactive; NPY1 pot ag: inactive; NPY-Y2 antag: inactive; NPY-Y1 antag: 23; NPY-Y1 ant conf: inactive; NPY2 antag ctr: 34

Results for CCCCOc1ccccc1C1CC(=O)NC2=C1C(=O)CCC2 (stereo not given) ?
NPY-Y2 PAM-ag: inactive; NPY1 pot ag: inactive; NPY-Y2 antag: inactive; NPY-Y1 antag: 44; NPY-Y1 ant conf: inactive; NPY2 antag ctr: 21

How did O=c1c2ccccc2nc(SCc2ccncc2)n1CC1CCCO1 (stereo not given) do in these assays?
NPY-Y2 PAM-ag: inactive; NPY1 pot ag: inactive; NPY-Y1 antag: inactive

How did Cc1ccc(-c2[nH]nc(N)c2N=Nc2ccccc2C)cc1 do in these assays?
NPY-Y2 PAM-ag: inactive; NPY1 pot ag: inactive; NPY-Y2 antag: inactive; NPY-Y1 antag: inactive

What do the screens show for `CCCOc1ccc(-c2nc(OC)c3ccccc3n2)cc1`?
NPY-Y2 PAM-ag: inactive; NPY1 pot ag: inactive; NPY-Y2 antag: inactive; NPY-Y1 antag: 20; NPY-Y1 ant conf: inactive; NPY2 antag ctr: 18

What do the screens show for `O=C(NC1CCCCCC1)c1cc(S(=O)(=O)N2CCOCC2)ccc1N1CCCCC1`?
NPY-Y2 PAM-ag: inactive; NPY1 pot ag: inactive; NPY-Y2 antag: inactive; NPY-Y1 antag: inactive

What do the screens show for `COC(=O)c1cc(NS(=O)(=O)c2ccc(C(C)C)cc2)ccc1N1CCOCC1`?
NPY-Y2 PAM-ag: inactive; NPY1 pot ag: inactive

What do the screens show for `Cc1ccc(N2C(=O)c3cccc4c(Oc5ccccc5[N+](=O)[O-])ccc(c34)C2=O)c(C)c1`?
NPY-Y2 PAM-ag: inactive; NPY1 pot ag: inactive; NPY-Y2 antag: inactive; NPY-Y1 antag: inactive

What do the screens show for `CCOC(=O)c1ccc(Nc2ncnc3ccc(C)cc23)cc1`?
NPY-Y2 PAM-ag: inactive; NPY1 pot ag: inactive; NPY-Y2 antag: inactive; NPY-Y1 antag: 45; NPY-Y1 ant conf: inactive; NPY2 antag ctr: inactive

What do the screens show for `O=C1NCCN1CCN1C(=O)c2ccccc2NC1c1ccccc1` (stereo not given)?
NPY-Y2 PAM-ag: inactive; NPY1 pot ag: inactive

How did CN(C1CCCCC1)S(=O)(=O)Cc1ccccc1 do in these assays?
NPY-Y2 PAM-ag: inactive; NPY1 pot ag: inactive; NPY-Y2 antag: inactive; NPY-Y1 antag: 25; NPY-Y1 ant conf: inactive; NPY2 antag ctr: inactive

Results for Cc1cccc(C)c1OC1(c2ccccc2)OC(=O)c2ccccc21 (stereo not given) ?
NPY-Y2 PAM-ag: inactive; NPY1 pot ag: inactive; NPY-Y2 antag: inactive; NPY-Y1 antag: 22.3; NPY-Y1 ant conf: inactive; NPY2 antag ctr: inactive

What do the screens show for `Cc1cc2cc(C)c(NCCNC(=O)c3cccc(F)c3)nc2cc1C`?
NPY-Y2 PAM-ag: inactive; NPY1 pot ag: inactive; NPY-Y1 antag: 39.7; NPY-Y1 ant conf: 28.3; NPY2 antag ctr: inactive

How did CC/C(C)=N/Oc1nc(C)cc(C)n1 do in these assays?
NPY-Y2 PAM-ag: inactive; NPY1 pot ag: inactive

How did Cc1ccc(-n2cccn2)c(CN2CCC(CO)(CCc3ccccc3)CC2)c1 do in these assays?
NPY-Y2 PAM-ag: inactive; NPY1 pot ag: inactive; NPY-Y1 antag: 45; NPY-Y1 ant conf: inactive; NPY2 antag ctr: 19

How did COc1ccc(-c2cc(C(F)(F)F)nc(N3CCN(C)CC3)n2)cc1 do in these assays?
NPY-Y2 PAM-ag: inactive; NPY1 pot ag: inactive; NPY-Y2 antag: inactive; NPY-Y1 antag: 25.0; NPY-Y1 ant conf: inactive; NPY2 antag ctr: inactive

Results for CCCC(C)C(=O)Nc1nc(C)c(-c2csc(Nc3ccccc3OC)n2)s1 (stereo not given) ?
NPY-Y2 PAM-ag: inactive; NPY1 pot ag: inactive; NPY-Y2 antag: inactive; NPY-Y1 antag: 24; NPY-Y1 ant conf: inactive; NPY2 antag ctr: inactive

How did CCOc1ncccc1C(=O)N1CCN(c2cc(Cl)ccc2C)CC1 do in these assays?
NPY-Y2 PAM-ag: inactive; NPY1 pot ag: inactive; NPY-Y1 antag: inactive

Results for CN(C)CCC1Sc2ccccc2Oc2ccccc21 (stereo not given) ?
NPY-Y2 PAM-ag: inactive; NPY1 pot ag: inactive; NPY-Y2 antag: inactive; NPY-Y1 antag: 27; NPY-Y1 ant conf: inactive; NPY2 antag ctr: inactive

How did COc1ccc(-n2c(-c3ccc(Cl)cc3)c[n+]3c2CCc2ccccc2-3)cc1 do in these assays?
NPY-Y2 PAM-ag: inactive; NPY1 pot ag: inactive; NPY-Y1 antag: 23; NPY-Y1 ant conf: 24; NPY2 antag ctr: inactive

How did CCNc1nc(N2CCCC2)nc(N2CCCC2)n1 do in these assays?
NPY-Y2 PAM-ag: inactive; NPY1 pot ag: inactive; NPY-Y1 antag: inactive

What do the screens show for `Nc1nc(CCl)nc(Nc2ccccc2)n1`?
NPY-Y2 PAM-ag: inactive; NPY1 pot ag: inactive; NPY-Y1 antag: inactive

How did Cc1ccc(C(=O)NC(C(=O)Nc2cccc(S(N)(=O)=O)c2)C(C)C)cc1 (stereo not given) do in these assays?
NPY-Y2 PAM-ag: inactive; NPY1 pot ag: inactive

What do the screens show for `Nc1c(-c2n[nH]c(=S)n2-c2ccc(Cl)cc2Cl)cnn1-c1ccccc1`?
NPY-Y2 PAM-ag: inactive; NPY1 pot ag: inactive

What do the screens show for `CCCCCCCCCC[n+]1cccc2c3ccccc3ccc21`?
NPY-Y2 PAM-ag: inactive; NPY1 pot ag: inactive; NPY-Y1 antag: 50; NPY-Y1 ant conf: 48; NPY2 antag ctr: 37

How did O=C(OCc1nnc(-c2ccccc2)o1)c1ccc(Cl)cc1 do in these assays?
NPY-Y2 PAM-ag: inactive; NPY1 pot ag: inactive; NPY-Y1 antag: inactive

How did C[C@H]1O[C@H](O[C@H]2[C@H](O)[C@@H](O)[C@@H](O[C@H]3[C@H](O)[C@@H](O)C(O)O[C@@H]3CO)O[C@@H]2CO)[C@H](O)[C@@H](O)[C@@H]1N[C@H]1C=C(CO)[C@@H](O)[C@H](O)[C@H]1O (stereo not given in full) do in these assays?
NPY-Y2 PAM-ag: inactive; NPY1 pot ag: inactive; NPY-Y1 antag: inactive
